Assay results: ChEMBL document CHEMBL1134776, “Novel azo derivatives as prodrugs of 5-aminosalicylic acid and amino derivatives with potent platelet activating factor antagonist activity” (J Med Chem, 2001)

How the values were obtained:
Format in all cases: functional
[1] = organism: Oryctolagus cuniculus; experiment: Concentration required to inhibit PAF-induced maximum aggregation by 50%
Method in brief: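 Platelet-rich plasma was prepared by centrifuging blood at 250 g for 10 min at 4 °C, then diluted with platelet-poor plasma (3000g, 10 min) to 3.5 × 10^5 platelets/mm3. Aggregation was induced with C18-PAF (1.5 × 10^-8 M) and read in an aggregometer as maximum aggregation. IC50 came from linear regression of one curve with ≥4 points (15–85% inhibition), each point the mean of 1–3 experiments.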

[2] = organism: Rattus norvegicus; experiment: Dose required to reduce the lowering of the arterial blood pressure caused by PAF by 50 %.; settings: read-out: ID50 (the source's name)
Method in brief: (§1)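 Male Sprague-Dawley rats (180–220 g) were anesthetized with pentobarbital (50 mg/kg ip), and blood pressure was recorded from the left carotid artery. Compound in saline (1 mL/kg) was given iv via a femoral vein 3 min before PAF (0.5 µg/kg iv). ID50 came from linear regression of one curve with ≥4 doses (15–85% inhibition), each point the mean of ≥2 experiments.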

[3] = tested on: Rattus norvegicus; experiment: Dose required to reduce the lowering of the arterial blood pressure caused by PAF by 50 % in rats intravenously; settings: iv, read-out: ID50 (the source's name); method in brief: as §1
[4] = organism: Rattus norvegicus; experiment: Effect of compound on LTB4 production was measured in rat
Method in brief: (§2)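 Female Wistar rats (180–220 g) were fasted overnight and given 30 mg TNBS in 0.25 mL 50% ethanol intrarectally by cannula inserted 8 cm, under anesthesia. Compounds were dosed orally in 1% methylcellulose for 5 days before induction and 24 h after. Colons were removed at 48 h and blind-scored 0–10 for macroscopic damage. Diarrhea was analyzed by χ2, means by ANOVA, and scores by Mann–Whitney.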

[5] = organism: Rattus norvegicus; experiment: Damage to the colon observed after 48 hr after colitis induction in rats; method in brief: as §2
[6] = organism: Rattus norvegicus; experiment: Effect of compound on myeloperoxidase activity was evaluated in rat; method in brief: as §2
[7] = organism: Rattus norvegicus; experiment: Colonic weight was measured in rats; method in brief: as §2
[8] = organism: Rattus norvegicus; experiment: % of rats exhibiting diarrhea; method in brief: as §2

Structure (SMILES) | IC50 [1] | ED50 [2] | further results
Cc1nc2cnccc2n1CC1CCN(C(=O)NCc2ccc(N)cc2)CC1 | 1550 nM | 2.42 mg/kg | –
CCOC(=O)N(CC(=O)N1CCC(Cn2c(C)nc3cnccc32)CC1)c1ccc(N)cc1 | 250 nM | – | –
Cc1nc2cnccc2n1CC1CCN(C(=O)/C=C(/c2ccccc2)c2ccc(N)cc2)CC1 | 8 nM | 0.029 mg/kg | –
Cc1nc2cnccc2n1CC1CCN(C(=O)CC(Nc2ccc(N)cc2)c2ccccc2)CC1 (stereo unspecified) | 29 nM | 0.11 mg/kg | –
Cc1nc2cnccc2n1Cc1ccc(S(=O)(=O)N[C@@H](CC(C)C)C(=O)NCc2ccc(N)cc2)cc1 | 120 nM | – | ED50 [3]: 0.075 mg/kg
Cc1nc2cnccc2n1CC1CCN(C(=O)/C=C(\c2ccccc2)c2ccc(N)cc2)CC1 | 5 nM | 0.01 mg/kg | –
CCOC(=O)[C@H](CC(C)C)N(C(=O)c1ccc(/N=N\c2ccc(O)c(C(=O)O)c2)cc1)S(=O)(=O)c1ccc(Cn2c(C)nc3cnccc32)cc1 | 1470 nM | 0.47 mg/kg | –
Cc1nc2cnccc2n1Cc1ccc(S(=O)(=O)N(C)c2cccc(N)c2)cc1 | 300 nM | – | ED50 [3]: 0.22 mg/kg
CCOC(=O)C(CC(=O)N1CCC(Cn2c(C)nc3cnccc32)CC1)c1ccc(N)cc1 (stereo unspecified) | 74 nM | 0.56 mg/kg | –
Cc1nc2cnccc2n1CC1CCN(C(=O)CC(C)(C)c2ccc(/N=N\c3ccc(O)c(C(=O)O)c3)cc2)CC1 | 1600 nM | 0.11 mg/kg | –
Cc1nc2cnccc2n1CC1CCN(C(=O)/C=C(/c2ccccc2)c2ccc(/N=N\c3ccc(O)c(C(=O)O)c3)cc2)CC1 | 4100 nM | 2.81 mg/kg | Production [4]: <4.5 ng (g of tissue)-1; Damage score [5]: <7.5 0-10; Activity [6]: <445.9 U (g of tissue)-1; Colonic weight [7]: <149.6 mg/cm; Animals [8]: <25%
Cc1nc2cnccc2n1CC1CCN(C(=O)CN(c2ccccc2)S(=O)(=O)c2ccc(/N=N\c3ccc(O)c(C(=O)O)c3)cc2)CC1 | 4010 nM | 0.19 mg/kg | –
Cc1nc2cnccc2n1CC1CCN(C(=O)CN(C)C(=O)c2ccc(N)cc2)CC1 | 1270 nM | – | –
CCOC(=O)[C@H](CC(C)C)N(Cc1ccc(/N=N\c2ccc(O)c(C(=O)O)c2)cc1)S(=O)(=O)c1ccc(Cn2c(C)nc3cnccc32)cc1 | 490 nM | 1.31 mg/kg | –
Cc1nc2cnccc2n1CC1CCN(C(=O)C(C)c2ccc(N)cc2)CC1 (stereo unspecified) | 430 nM | 1.47 mg/kg | –
CCOC(=O)NC(CC(=O)N1CCC(Cn2c(C)nc3cnccc32)CC1)c1ccc(N)cc1 (stereo unspecified) | 270 nM | 0.13 mg/kg | –
CCOC[C@H](CC(C)C)N(Cc1ccc(N)cc1)S(=O)(=O)c1ccc(Cn2c(C)nc3cnccc32)cc1 | 16 nM | – | –
Cc1nc2cnccc2n1CC1CCN(C(=O)CC(C)c2ccc(N)cc2)CC1 (stereo unspecified) | 11 nM | 0.24 mg/kg | –
CCOC[C@H](CC(C)C)N(C(=O)c1ccc(N)cc1)S(=O)(=O)c1ccc(Cn2c(C)nc3cnccc32)cc1 | 1280 nM | – | ED50 [3]: 0.3 mg/kg

Structure (SMILES) | IC50 [1] | ED50 [2] | further results
CCOC(=O)[C@H](CC(C)C)N(Cc1ccc(N)cc1)S(=O)(=O)c1ccc(Cn2c(C)nc3cnccc32)cc1 | 12 nM | – | –
Cc1nc2cnccc2n1CC1CCN(C(=O)CN(CC(C)C)S(=O)(=O)c2ccc(N)cc2)CC1 | 610 nM | – | ED50 [3]: 0.029 mg/kg
Cc1nc2cnccc2n1CC1CCN(C(=O)CN(c2ccccc2)S(=O)(=O)c2ccc(N)cc2)CC1 | 75 nM | – | –
Cc1nc2cnccc2n1Cc1ccc(S(=O)(=O)N(C)[C@@H](CC(C)C)C(=O)NCc2cccc(N)c2)cc1 | 250 nM | – | ED50 [3]: 0.28 mg/kg
Cc1nc2cnccc2n1CC1CCN(C(=O)/C=C/c2ccc(N)cc2)CC1 | 1200 nM | 1.23 mg/kg | –
Cc1nc2cnccc2n1CC1CCN(C(=O)CC(NC(=O)c2ccc(N)cc2)c2ccccc2)CC1 (stereo unspecified) | 2200 nM | 0.19 mg/kg | –
CCOC[C@H](CC(C)C)N(Cc1ccc(/N=N\c2ccc(O)c(C(=O)O)c2)cc1)S(=O)(=O)c1ccc(Cn2c(C)nc3cnccc32)cc1 | 400 nM | 2.51 mg/kg | –
CCOC(=O)[C@H](Cc1ccc(N)cc1)NS(=O)(=O)c1ccc(Cn2c(C)nc3cnccc32)cc1 | 740 nM | – | ED50 [3]: 0.19 mg/kg
Cc1nc2cnccc2n1CC1CCN(C(=O)/C=C(\c2ccccc2)c2ccc(/N=N\c3ccc(O)c(C(=O)O)c3)cc2)CC1 | 7300 nM | – | –
C/C(=C\C(=O)N1CCC(Cn2c(C)nc3cnccc32)CC1)c1ccc(N)cc1 | 60 nM | 0.17 mg/kg | –
Cc1nc2cnccc2n1CC1CCN(C(=O)CC(C)(C)c2ccc(N)cc2)CC1 | 19 nM | – | –
CCOC(=O)[C@H](CC(C)C)N(C(=O)c1ccc(N)cc1)S(=O)(=O)c1ccc(Cn2c(C)nc3cnccc32)cc1 | 30 nM | – | –
CCOC(=O)[C@H](Cc1ccc(N)cc1)NC(=O)N1CCC(Cn2c(C)nc3cnccc32)CC1 | 32 nM | 1.13 mg/kg | –
Cc1nc2cnccc2n1CC1CCN(C(=O)/C=C(/c2ccccc2)c2cccc(N)c2)CC1 | 190 nM | – | –
CCOC(=O)[C@H](CC(C)C)N(Cc1cccc(N)c1)S(=O)(=O)c1ccc(Cn2c(C)nc3cnccc32)cc1 | 17 nM | 0.043 mg/kg | –
Cc1nc2cnccc2n1CC1CCN(C(=O)NC(C)c2ccc(N)cc2)CC1 (stereo unspecified) | 1600 nM | – | –
O=C(O)CCNC(=O)c1ccc(/N=N/c2ccc(O)c(C(=O)O)c2)cc1 [BALSALAZIDE] | > 200000 nM | – | –
O=C(O)c1cc(/N=N/c2ccc(S(=O)(=O)Nc3ccccn3)cc2)ccc1O [SULFASALAZINE] | > 200000 nM | – | Damage score [5]: 8 0-10; Activity [6]: 683.3 U (g of tissue)-1; Colonic weight [7]: 154.4 mg/cm; Animals [8]: 62.5%
